Entries after “also recorded” stand apart in the source; their conditions may differ. Blank lines part the entries; values can stand above or below the molecule they belong to.
Experiments:
[1] = target: T1, Cathepsin B (Homo sapiens, UniProt P07858); settings: cited from earlier work; for kinact: cathepsin B, range stated for both compounds and both enzymes
[2] = target: T2, cathepsin L (Homo sapiens, UniProt P07711); settings: cited from earlier work; for kinact: cathepsin L, range stated for both compounds and both enzymes
[3] = test system: K-Ras^G12C; settings: cited from earlier work
[4] = target: T3, Calpain I (Homo sapiens, UniProt P07384); test: Calpain I inhibition with and without preincubation; assay type: biochemical; settings: with and without preincubation of the inhibitor
T3 sequence (P07384 1-714): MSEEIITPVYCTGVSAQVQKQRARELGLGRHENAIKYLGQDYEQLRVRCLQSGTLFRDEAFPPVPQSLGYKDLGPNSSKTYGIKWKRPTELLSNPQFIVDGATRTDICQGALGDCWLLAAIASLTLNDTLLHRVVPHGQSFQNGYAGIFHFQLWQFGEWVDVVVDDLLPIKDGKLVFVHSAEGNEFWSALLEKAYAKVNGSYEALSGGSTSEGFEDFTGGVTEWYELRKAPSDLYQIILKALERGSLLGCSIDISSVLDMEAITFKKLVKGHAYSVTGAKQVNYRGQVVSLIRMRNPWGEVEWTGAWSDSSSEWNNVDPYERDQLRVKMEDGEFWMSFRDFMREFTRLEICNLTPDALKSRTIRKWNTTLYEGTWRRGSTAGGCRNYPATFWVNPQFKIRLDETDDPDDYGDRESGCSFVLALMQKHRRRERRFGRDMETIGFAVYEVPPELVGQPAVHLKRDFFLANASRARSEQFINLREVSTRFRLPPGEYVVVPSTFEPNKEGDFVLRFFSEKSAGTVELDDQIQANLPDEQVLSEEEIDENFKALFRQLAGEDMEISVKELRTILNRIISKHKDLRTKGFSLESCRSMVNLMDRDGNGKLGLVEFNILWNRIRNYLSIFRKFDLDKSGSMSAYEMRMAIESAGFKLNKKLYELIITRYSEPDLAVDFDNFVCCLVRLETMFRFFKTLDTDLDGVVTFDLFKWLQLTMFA
T3 sequence (P04632 1-268 partner): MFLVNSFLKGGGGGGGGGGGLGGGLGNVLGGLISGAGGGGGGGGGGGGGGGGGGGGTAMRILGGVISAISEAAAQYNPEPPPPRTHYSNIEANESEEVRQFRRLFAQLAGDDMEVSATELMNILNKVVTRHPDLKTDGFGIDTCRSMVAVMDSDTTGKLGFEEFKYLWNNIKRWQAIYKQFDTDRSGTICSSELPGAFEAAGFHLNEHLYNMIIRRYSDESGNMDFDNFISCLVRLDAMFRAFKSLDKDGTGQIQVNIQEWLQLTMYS

[5] = target: T2, cathepsin L; test: Cathepsin L inhibition kinetics; assay type: biochemical
[6] = target: T2, cathepsin L; test: Irreversibility study; assay type: biochemical; settings: 50 μM compound preincubated with Cathepsin L (10 nM), gel filtration
How it was run: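 Test compound at 50 μM was preincubated with cathepsin L at 10 nM, then passed through a desalting spin column. Flow-through aliquots were assayed for recovery of enzyme activity at several time points.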

[7] = target: T4, USP8 (Homo sapiens, UniProt P40818); test: USP8 inhibition with and without preincubation; assay type: biochemical; settings: with and without preincubation of the inhibitor
T4 sequence (P40818 1-1118): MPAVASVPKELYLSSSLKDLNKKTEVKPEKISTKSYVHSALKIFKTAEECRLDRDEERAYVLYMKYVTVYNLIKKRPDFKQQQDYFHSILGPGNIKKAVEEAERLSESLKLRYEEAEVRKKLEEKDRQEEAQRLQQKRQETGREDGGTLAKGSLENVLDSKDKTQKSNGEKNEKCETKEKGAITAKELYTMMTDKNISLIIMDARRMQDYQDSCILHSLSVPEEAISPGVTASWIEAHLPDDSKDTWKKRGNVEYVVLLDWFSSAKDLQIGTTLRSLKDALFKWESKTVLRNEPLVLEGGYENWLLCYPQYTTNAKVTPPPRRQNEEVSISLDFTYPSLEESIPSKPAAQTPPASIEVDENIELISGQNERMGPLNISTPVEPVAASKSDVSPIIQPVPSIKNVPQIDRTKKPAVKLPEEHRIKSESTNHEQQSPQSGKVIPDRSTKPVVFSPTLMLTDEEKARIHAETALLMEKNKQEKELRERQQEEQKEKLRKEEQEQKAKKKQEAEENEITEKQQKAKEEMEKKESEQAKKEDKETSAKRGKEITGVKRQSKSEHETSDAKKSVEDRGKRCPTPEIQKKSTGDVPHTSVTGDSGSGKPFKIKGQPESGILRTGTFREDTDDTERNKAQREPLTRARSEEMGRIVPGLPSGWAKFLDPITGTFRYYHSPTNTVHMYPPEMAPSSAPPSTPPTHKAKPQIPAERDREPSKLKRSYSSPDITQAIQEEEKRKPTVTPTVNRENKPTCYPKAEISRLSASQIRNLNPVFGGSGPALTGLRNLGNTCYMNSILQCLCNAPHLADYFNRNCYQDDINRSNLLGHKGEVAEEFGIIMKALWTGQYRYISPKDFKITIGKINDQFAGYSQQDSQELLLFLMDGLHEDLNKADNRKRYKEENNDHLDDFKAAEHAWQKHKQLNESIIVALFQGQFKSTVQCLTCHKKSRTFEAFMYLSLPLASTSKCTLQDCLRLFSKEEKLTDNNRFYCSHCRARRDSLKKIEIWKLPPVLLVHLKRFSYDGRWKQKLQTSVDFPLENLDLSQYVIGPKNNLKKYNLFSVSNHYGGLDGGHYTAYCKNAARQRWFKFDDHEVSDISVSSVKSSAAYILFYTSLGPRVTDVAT

[8] = target: T1, Cathepsin B; test: Cathepsin B inhibition with and without preincubation; assay type: biochemical; settings: with and without preincubation of the inhibitor

T2 sequence (P07711 114-333): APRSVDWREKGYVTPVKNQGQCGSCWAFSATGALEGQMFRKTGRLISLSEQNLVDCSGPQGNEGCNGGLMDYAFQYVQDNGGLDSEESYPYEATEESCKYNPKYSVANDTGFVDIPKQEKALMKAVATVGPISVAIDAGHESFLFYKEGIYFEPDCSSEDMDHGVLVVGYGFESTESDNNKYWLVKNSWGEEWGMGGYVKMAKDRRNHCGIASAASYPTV

Compound: O=C(N[C@H](/C=C/S(=O)(=O)c1ccccc1)CCc1ccccc1)[C@H](Cc1ccccc1)NC(=O)N1CCOCC1 [compound 7]
kinact [1]: 0.17 to 0.36 s⁻¹
kinact [2]: 0.17 to 0.36 s⁻¹
selectivity cathepsin L vs B as judged by Ki values [2]: more selective at inhibiting cathepsin L

Compound: C=CC(=O)N1CCN(c2ncnc3c(F)c(-c4c(O)cccc4F)c(Cl)cc23)CC1 [ARS-1620]
activity in vivo [3]: active in vivo

Compound: O=C(N[C@H](/C=C/S(=O)(=O)c1ccccc1)CCc1ccccc1)[C@H](Cc1cc(I)c(O)c(I)c1)NC(=O)N1CCOCC1 [compound 8]
kinact [1]: 0.17 to 0.36 s⁻¹
potency for cathepsin B (kinact/Ki values) ([1]; relative to compound 7): increased potency
kinact [2]: 0.17 to 0.36 s⁻¹
selectivity cathepsin L vs B as judged by Ki values [2]: reversed selectivity

mode of inhibition (shift of substrate Km) ([5]; varying concentrations of compound): substrate competitive inhibitor
reversibility of inhibition [6]: irreversibly
Compound: CS(=O)(=O)/C=C/CNC(=O)COc1ccc(Br)cc1Br [compound 13]
inhibition of Calpain I [4]: did not inhibit; also recorded: does not inhibit
inhibition of USP8 [7]: did not inhibit; also recorded: does not inhibit
inhibition of Cathepsin B [8]: did not inhibit; also recorded: does not inhibit

inhibition of cathepsin L [5]: time and dose dependent inhibition
Compound: C[C@@H](Oc1ccc(Br)cc1Br)C(=O)NC/C=C/S(C)(=O)=O [compound 11]
